Reference: ChEMBL document CHEMBL1124731, “Synthesis and biological activity of novel quaternary ammonium derivatives of alkylglycerols as potent inhibitors of protein kinase C” (J Med Chem, 1990)

Legend:
[1] = molecular target: T1, Protein kinase C (PKC) (Homo sapiens) (UniProt O94806+P41743+P17252+P05129+Q05655+P05771+Q05513+Q02156+P24723+Q15139+Q04759); assay: Retained protein kinase C activity in the presence of 5 uM compound; type: functional
Procedure, shortened: (§1)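 Assay at pH 7.5, 25 mM Tris, 10 mM MgCl2, 0.1 mM CaCl2, 40 µg/mL histone, 10 µM ATP with [γ-32P]ATP, 20 µg/mL phosphatidylserine, 2.5 µM OAG. Compound added in ethanol before enzyme; 20 min at 30 °C; TCA-precipitated 32P-histone counted; 0.1% ethanol control; duplicates in three trials, fresh enzyme each.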

[2] = molecular target: T1, Protein kinase C (PKC) (Homo sapiens); assay: Retained protein kinase C activity in the presence of 40 uM compound; type: functional; procedure, shortened: as §1
[3] = molecular target: T1, Protein kinase C (PKC) (Homo sapiens); assay: Inhibition of Protein Kinase C purified from HL-60 cells; type: cell-free; procedure, shortened: as §1
[4] = molecular target: T1, Protein kinase C (PKC) (Homo sapiens); assay: Retained protein kinase C activity in the presence 2.5 uM compound; type: functional; procedure, shortened: as §1
[5] = molecular target: T1, Protein kinase C (PKC) (Homo sapiens); assay: Retained protein kinase C activity in the presence of 10 uM compound; type: functional; procedure, shortened: as §1
[6] = molecular target: T1, Protein kinase C (PKC) (Homo sapiens); assay: Retained protein kinase C activity in the presence of 20 uM compound; type: functional; procedure, shortened: as §1
[7] = molecular target: T1, Protein kinase C (PKC) (Homo sapiens); assay: Retained protein kinase C activity in the presence of 1.25 uM compound; type: functional; procedure, shortened: as §1

SMILES	Activity [1] [%]	Activity [2] [%]	ID50 [3] [µM]	Activity [4] [%]	Activity [5] [%]	Activity [6] [%]	Activity [7] [%]
CCCCCCCCCCCCCCCCSCC(C[N+](C)(C)C)OC (stereo unspecified)	81	29	25	88	74	54	112
CCCCCCCCCCCCCCCCCCSCC(C[N+](C)(C)CCCO)OC (stereo unspecified)	49	23	5	56	39	27	75
CCCCCCCCCCCCCCCCOCC(COCC[N+](C)(C)C)OC (stereo unspecified)	83	43	31	91	73	57	92
CC1(C)OC[C@@H](C[N+](C)(C)CCO)O1	87	87	> 40	84	88	96	88
COC(COc1cccc2ccccc12)C[N+](C)(C)CCO (stereo unspecified)	83	90	> 40	99	89	87	99
CCCCCCCCCCCCCCCCC[C@@H]1OC[C@@H](C[N+](C)(C)CCCO)O1	70	19	17	90	56	43	94
CCCCCCCCCCCCCCCCCCOCC(COP(=O)([O-])OCC[N+](C)(C)C)OC (stereo unspecified)	73	29	12	93	60	40	99
CCCCCCCCCCCCCCCCSCC(C[N+](C)(C)CCCO)OCC (stereo unspecified)	67	37	26	64	60	59	78
CCCCCCCCCCCCCCCCOCC(C[N+](C)(C)CCO)OC (stereo unspecified)	87	29	17	95	64	42	107
CCCCCCCCCCCCCCCCCC1OCC(C[N+](C)(C)CCCO)O1 (stereo unspecified)	61	12	13	99	56	36	99
CCCCCCCCCCCCCCCCSCC(C[N+](C)(C)CCO)OCC (stereo unspecified)	70	47	37	84	70	66	92
CCCCCCCCCCCCCCCCSCC(C[N+](C)(C)CCO)OC (stereo unspecified)	73	42	27	90	60	54	97
CCCCCCCCCCCCCCCCOCC(COCCO)OC (stereo unspecified)	72	43	28	86	66	53	98
